The test system of data set [1] is Mycobacterium tuberculosis. Kind of data set: Antimycobacterial activity against Mycobacterium tuberculosis H37Rv ATCC 25618. The format is functional. The method in brief:
(§1)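 Classical test-tube successive-dilution method in Youmans' modification of Proskauer and Beck liquid medium with 10% bovine serum. Inoculum came from 14-day cultures. DMSO stock was 10 mg/mL, diluted geometrically in medium. Tubes were incubated at 37 °C. Concentrations tested were 3.1, 6.2, 12.5, 25, 50 and 100 µg/ml. MIC is the minimum concentration inhibiting growth relative to compound-free tubes.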

The test system of data set [2] is Mycobacterium tuberculosis. Description: Antimycobacterial activity against drug-sensitive Mycobacterium tuberculosis Spec. 192. The format is functional. The method in brief:
as §1

Data set [3] can be described thus: Cytotoxicity against African green monkey Vero 76 cells assessed as cell viability after 48 to 96 hrs by crystal violet staining. The format is cell-based. The conditions noted are these: chlorocebus sabaeus.
A short description of data set [4]: Cytotoxicity against human MT4 cells. The format is cell-based.
Data set [5] in a line: Cytotoxicity against bovine MDBK cells assessed as cell viability after 48 to 96 hrs by MTT assay. Type of data set: cell-based, Bos taurus. The conditions noted are these: cattle.
A short description of data set [6]: Cytotoxicity against BHK cells assessed as cell viability after 48 to 96 hrs by MTT assay. The format is cell-based, Mesocricetus auratus. The conditions noted are these: hamster. (In general: Formazan colour is commonly taken as a measure of viable cells.)
In a further data set the test system is Yellow fever virus. Description: Antiviral activity against Yellow fever virus 17D infected in BHK cells assessed as protection against virus-induced cytopathogenicity after 3 to 4 days by MTT assay. The format is functional, cell-based.
Data set [7] in a line: Antiviral activity against Bovine viral diarrhea virus 1-NADL ATCC VR-534 infected in MDBK cells assessed as protection against virus-induced cytopathogenicity after 3 to 4 days by MTT assay. Type of data set: functional, cell-based. The conditions noted are these: Bovine viral diarrhea virus isolates and strains, ATCC VR-534, MDBK. The method in brief:
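Cells seeded in 96-well plates (BHK 5x10^4, MDBK 3x10^4 cells/well), grown overnight to confluence, infected at m.o.i. 0.01 (BHK for Reo-1, MDBK for BVDV); serial compound dilutions in maintenance medium with 0.5% inactivated FBS added after 1 h; viability by MTT after 3–4 days at 37°C; EC50 for 50% protection by linear regression.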
(Protection from cytopathic effect is a common read-out in antiviral testing.)

Among the data in ChEMBL document CHEMBL3616436, “Synthesis, cytotoxicity and antimicrobial activity of thiourea derivatives incorporating 3-(trifluoromethyl)phenyl moiety” (Eur J Med Chem, 2015) are MIC, CC50 and EC50 values, retold here.

Values after ≈ are worked out from the molar mass of the structure shown.

As to `NNC(=O)c1ccncc1` [ISONIAZID], the MIC (commonly the lowest concentration found to suppress growth) in data set [1] amounted to 6.25 µg/mL (≈ 45.6 µM); in data set [2] it was 12.5 µg/mL (≈ 91.1 µM).
`O=c1cnn([C@@H]2O[C@H](CO)[C@@H](O)[C@H]2O)c(=O)[nH]1` [6-AZAURIDINE]: the CC50 (commonly the concentration at which the toxic effect on the cells reaches its halfway point) in data set [3] is 12 µM.
With `FC(F)(F)c1cccc(NC(=S)Nc2ccc(Cl)c(Cl)c2)c1`, the CC50 in data set [4] was found to be 9 µM; in data set [3] it was 16 µM; in data set [5], 10 µM; in data set [6], 9.5 µM.
As for `C[C@@]1(O)[C@H](O)[C@@H](CO)O[C@H]1n1cnc2c(=O)[nH]c(N)nc21` [2'-B-METHYL-GUANOSINE], the figures for the EC50 (with Yellow fever virus; in data set [7]) were 1.9 µM and 1.1 µM, respectively. Further, the results for the CC50 in data set [5] and in data set [6] were greater than 10 µM and greater than 100 µM, respectively.
For the molecule `COc1c(C)c2c(c(O)c1C/C=C(\C)CCC(=O)O)C(=O)OC2` [MYCOPHENOLIC ACID], in data set [3], the half-maximal cytotoxic concentration (CC50) was greater than 100 µM.
